Screens from PubChem.
TRPC4 act – activators of mouse TRPC4 channel; actives 0.49% (n = 310,000); HEK293 TRPC4beta/mu-opioid, Fluo4 calcium fluorescence; active compounds read high; B-score at 10 µM; Q9QUQ5; AID 2237;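 active = B-score above 5 SD of library B-scores, and initial fluorescence ratio not above library mean plus 5 SD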;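 also: positive B-score marks a calcium rise read as TRPC4 activation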
Target sequence (Q9QUQ5 whole entry, looked up): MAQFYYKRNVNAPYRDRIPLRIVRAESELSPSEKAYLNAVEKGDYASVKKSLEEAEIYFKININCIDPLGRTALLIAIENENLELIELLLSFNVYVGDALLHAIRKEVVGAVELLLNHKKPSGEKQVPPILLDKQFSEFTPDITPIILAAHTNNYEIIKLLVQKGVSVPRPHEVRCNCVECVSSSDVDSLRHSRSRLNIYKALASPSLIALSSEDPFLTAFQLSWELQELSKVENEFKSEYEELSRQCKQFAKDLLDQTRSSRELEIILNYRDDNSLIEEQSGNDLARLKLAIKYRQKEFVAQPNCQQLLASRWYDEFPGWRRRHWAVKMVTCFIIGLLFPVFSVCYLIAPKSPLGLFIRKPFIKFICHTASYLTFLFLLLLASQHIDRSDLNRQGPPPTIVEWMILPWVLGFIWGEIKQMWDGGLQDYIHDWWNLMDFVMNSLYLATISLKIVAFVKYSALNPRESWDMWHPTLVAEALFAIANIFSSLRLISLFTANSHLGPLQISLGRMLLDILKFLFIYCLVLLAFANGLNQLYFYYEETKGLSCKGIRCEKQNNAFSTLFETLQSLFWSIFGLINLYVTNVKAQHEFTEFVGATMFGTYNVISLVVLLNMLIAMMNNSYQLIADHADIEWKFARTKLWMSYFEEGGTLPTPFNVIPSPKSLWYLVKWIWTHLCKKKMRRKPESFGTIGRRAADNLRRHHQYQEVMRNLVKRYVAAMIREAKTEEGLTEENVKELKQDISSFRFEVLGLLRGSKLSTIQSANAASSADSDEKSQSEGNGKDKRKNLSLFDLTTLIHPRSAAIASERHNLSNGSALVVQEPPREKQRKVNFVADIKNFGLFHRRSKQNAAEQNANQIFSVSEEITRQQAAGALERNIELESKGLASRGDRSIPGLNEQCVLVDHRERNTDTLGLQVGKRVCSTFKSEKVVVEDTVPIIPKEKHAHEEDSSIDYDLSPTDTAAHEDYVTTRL
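Incubation: 45 min room-temperature Fluo4 loading, 110 s read / System: HEK293 cells stably co-expressing mouse TRPC4beta and mu-opioid receptor / Signal: Fluo4 fluorescence, kinetic / Control set: buffer (low) and maximal DAMGO (high) / Measure: integrated baseline-normalised fluorescence ratio, converted to per-well B score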
TRPC6 activator – mouse TRPC6 channel activation; Q61143; HEK293-TRPC6 membrane potential dye fluorescence; active compounds read high; B-score at 10 µM; actives 0.13% (n = 310,000); AID 2550;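 active = B-score of the integrated fluorescence ratio above library mean plus 3 SD, and starting fluorescence ratio within library mean plus 5 SD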;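 also: higher score means more depolarization so channel activation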
TRPC6 inh – inhibitors of mouse TRPC6 channel | actives 1.1% (n = 310,000) | HEK293-TRPC6, membrane potential dye, ACh-evoked depolarization; active compounds read low | B-score at 10 µM | AID 2553 | Q61143;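 active = B-score under library mean minus 3 SD, initial fluorescence not abnormally high, positive integrated signal ratio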;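 also: B-score derived from integrated fluorescence ratio over the kinetic read; more negative B-score means stronger inhibition of depolarization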
TRPC4 inh – TRPC4 (mouse) channel inhibition. B-score at 10 µM. HEK293 TRPC4beta/mu-opioid, DAMGO-evoked Fluo4 calcium flux; active compounds read low. actives 0.39% (n = 300,000). Q9QUQ5;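 active = B-score over 3 SD under the library average, no early fluorescence shift, positive overall ratio signal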
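Assay system – HEK293 line stably carrying TRPC4beta and mu-opioid receptor · Doses – single dose · Detection – Fluo4 calcium-dye fluorescence, kinetic read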
TRPC4 PAM – TRPC4 (mouse) allosteric potentiation; Q9QUQ5; HEK293 TRPC4beta/mu-opioid, DAMGO EC20, Fluo-4 Ca2+ flux; active compounds read high; B-score at 10 µM; actives 0.42% (n = 310,000);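 active = B-score of calcium response area above 5 SD of library B-scores, with initial fluorescence ratio within 5 SD of library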;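 also: B-score of integrated fluorescence ratio over time as area under calcium response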
Starred values were filed as active, the others as inactive; i = inactive. Hits are enriched below; roughly 2.3% of the tested compounds scored in any of these assays.

SMILES | TRPC4 act | TRPC6 activator | TRPC6 inh | TRPC4 inh | TRPC4 PAM
O=C(Nc1cccc(C(=O)O)c1)/C(=C/c1ccc([N+](=O)[O-])cc1)NC(=O)c1ccccc1 | i | i | i | i | i
CN(C)CC(CCC(CN(C)C)C(O)(c1ccccc1)c1ccccc1)C(O)(c1ccccc1)c1ccccc1 (stereo not drawn) | i | i | i | -8* | i
COc1cccc(N2C(=O)C3CCCN3C2c2cccs2)c1 (stereo not drawn) | 43* | i | i | i | i
Cc1cc(N2CCN(C)CC2)nc2ccc(NC(=O)CCC(=O)NCCCOC(C)C)cc12 | i | i | i | i | i
CCOC(=O)CSc1nc2c(c(=O)[nH]1)C(C)(CC)Cc1ccccc1-2 (stereo not drawn) | i | i | i | i | i
Cc1cc(NC(=O)CSCC(=O)OC(C)C(=O)c2cc(C)c(C)cc2C)no1 (stereo not drawn) | i | i | i | -6* | i
CC(C)c1cc(-c2cc(C(=O)NCc3ccccc3)on2)nc(NCC2CC2)n1 | i | i | i | i | 10*
Cc1ccc2[nH]c3c(N4CCc5ccccc5C4)ncnc3c2c1 | 76* | i | i | i | i
COC(=O)CS(=O)(=O)c1nnc([C@H](Cc2ccccc2)NC(=O)OC(C)(C)C)o1 | i | i | i | -5* | i
CCCCN(CC)CCNC(=O)c1cc2c(=O)[nH]c3ccccc3c2s1 | 48* | i | i | i | i
CSC1=NC2(CCCCC2)C2=C(CCCC2)N1 | i | i | i | -6* | i
CCOc1cc(CNCCCN2CCOCC2)cc(Br)c1OCc1ccccc1Cl | i | i | i | -7* | i
C=CCn1c(NCc2ccco2)nc2ccccc21 | i | i | i | i | 34*
c1cncc(-c2nc(NCC3CCCO3)c3ccccc3n2)c1 (stereo not drawn) | i | i | i | i | i
COc1ccccc1-n1cc(CN2CCCC(CO)(Cc3cccc(Cl)c3)C2)cn1 (stereo not drawn) | i | i | i | -5* | i
CC1CN(C(=O)c2ccc(NS(=O)(=O)c3ccc(F)c(F)c3)cc2)CC(C)O1 (stereo not drawn) | i | i | i | i | i
O=C(NC1CCOC1)c1ccc(OC2CCN(CCc3ccccc3)CC2)cc1 (stereo not drawn) | i | i | i | i | i
CNC(=O)NNC(=O)c1csc(Cc2c(Cl)sc3ccc(Cl)cc23)n1 | i | i | i | i | i
c1ccc(NC2=Nc3cccc4cccc2c34)cc1 | i | i | i | i | i
N=c1c2c(ncn1Cc1ccco1)Oc1cc(O)ccc1C2c1ccccc1 (stereo not drawn) | 57* | i | i | i | i
COC(=O)c1sc(-c2ccc(C(C)(C)C)cc2)cc1NC(=O)c1ccccc1C(=O)O | i | i | i | i | 12*
CN(C)S(=O)(=O)c1cccc(COC(=O)c2ccc(Cl)cc2O)c1 | i | i | i | i | 17*
CCn1c(C)cc(/C=C2/SC(=S)NC2=O)c1C | i | i | i | i | i
CCC(C)(C(=O)NC1CCCC1)N(Cc1cccs1)C(=O)c1ccccn1 (stereo not drawn) | i | i | i | i | i
COc1ccc(Cl)cc1S(=O)(=O)N1CCCC(C(=O)NCc2ccncc2)C1 (stereo not drawn) | i | i | i | i | i
SMILES | TRPC4 act | TRPC6 activator | TRPC6 inh | TRPC4 inh | TRPC4 PAM
O=C(NCCN1CCN(c2ccccc2)CC1)c1cccn2c(=O)c3ccccc3nc12 | i | i | i | i | i
Cc1ccc(OCC(=O)c2ccc3c(c2)CCCC3)cc1C | i | i | i | i | i
O=C(CCS(=O)(=O)c1ccccc1)NCCS(=O)(=O)c1ccccc1 | i | i | i | i | i
Cc1[nH]nc(Nc2ccccc2)c1[N+](=O)[O-] | i | i | i | i | 19*
COc1ccc(CN2CCNC(=O)C2CC(=O)NC2CCC2)c(OC)c1 (stereo not drawn) | i | i | i | i | i
NC(=O)c1c(NC(=O)c2ccc(S(=O)(=O)N3CCOCC3)cc2)sc2c1CCCCC2 | i | i | i | i | i
O=C(c1cccc(S(=O)(=O)N2CCN(c3ccccc3)CC2)c1)N1CCCCCCC1 | i | i | i | i | i
COc1ccc(C2CC(=O)N(CCCN(C)CCc3ccc(OC)c(OC)c3)C2)cc1 (stereo not drawn) | i | i | i | i | 13*
Cn1c(=O)c2sccc2n2c(CCCC(=O)NC3CCN(Cc4ccccc4)CC3)nnc12 | i | i | i | i | 14*
O=C(CN1CCN(c2ccc(F)cc2)CC1)c1ccc(O)cc1O | i | i | i | i | i
CCCCc1ccc(NC(=O)CSc2nnc(C)c(=O)n2N)cc1 | i | i | i | i | 24*
Cc1nc(Cl)nc(N(C)c2ccccc2)c1[N+](=O)[O-] | i | i | i | -6* | i
CSc1nnc(Cc2sc(-c3ccccc3)nc2-c2ccccc2)o1 | i | i | i | i | 20*
O=C(CSCc1ccccc1)Nc1ccc(S(=O)(=O)Nc2ncccn2)cc1 | i | i | i | i | i
CCN(CCNC(=O)C1CCN(Cc2nc(-c3ccc(Cl)cc3)oc2C)CC1)c1ccccc1 | i | i | -6.6* | i | i
CCC(C)(C)n1nnnc1C(c1cc(OC)ccc1OC)N1CCC(C(N)=O)CC1 (stereo not drawn) | i | i | i | i | i
CCCCN(CC)CCNC(=O)c1ccc2c(Cl)c3c(nc2c1)CCC3 | 132* | i | i | i | 12*
O=C(NCCCN1CCCC1=O)c1ccc(CNS(=O)(=O)c2ccc(F)cc2)cc1 | i | i | i | i | 37*
CCCCSCCCNC(=O)c1ccc2c(c1)N(CC)C(=O)c1ccccc1S2=O (stereo not drawn) | i | i | i | i | i
Cc1ccc(C)c(-c2csc(N)c2C(=O)OC(C)C)c1 | i | i | i | i | i
CCOCCN1CCN(c2c(C)c(C)nc3cc(-c4cc(OC)cc(OC)c4)nn23)CC1 | i | i | i | i | i
OCCNCc1cc(Br)ccc1OCc1ccc(Cl)cc1Cl | i | i | i | -8* | i
N#Cc1ccc(C23CC4(C2)[C@H](CN(Cc2cccnc2)[C@@H]4c2ccccc2)C3c2ccccc2)cc1 (stereo partly drawn) | i | i | i | i | i
CSc1cc(-c2ccncc2)nc(-c2ccc(Cl)cc2)c1 | i | i | i | i | i
COc1ccc(N2CCN(Cc3nc4ccccc4n3C)CC2)cc1 | 124* | i | i | i | i
